Reference: ChEMBL document CHEMBL2331221, “Potent elastase inhibitors from cyanobacteria: structural basis and mechanisms mediating cytoprotective and anti-inflammatory effects in bronchial epithelial cells” (J Med Chem, 2013)
The source made the active and inactive calls. The calls are words filed in the database; no cut-off is given here.

What was measured:
[1] = target: Cathepsin L2 (Homo sapiens) (UniProt O60911); experiment: Inhibition of Cathepsin V (unknown origin) using Z-FR-AMC substrate assessed as residual activity at 10 uM incubated for 15 mins prior to substrate addition measured for 2 hrs
How it was run: (§1)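 Protease panel screen: enzyme and test inhibitor preincubated 15 min in the enzyme's reaction buffer, then substrate added. Reaction followed for 2 h, and activity was taken from the initial linear portion of the progress-curve slope. Enzyme, substrate, buffer and detection conditions for each target are given only in the paper's supporting table.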

[2] = target: Tryptase gamma (Homo sapiens, UniProt Q9NRR2); experiment: Inhibition of Tryptase gamma1 (unknown origin) using Z-GPR-AMC substrate assessed as residual activity at 10 uM incubated for 15 mins prior to substrate addition measured for 2 hrs
How it was run: (§2)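 Protease panel screen: enzyme and inhibitor preincubated 15 min in reaction buffer, then substrate added; reaction followed for 2 h and the initial linear part of the progress curve used for activity. Enzyme, substrate, buffer and detection details are given only in a supporting table.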

[3] = target: Cathepsin Z (Homo sapiens) (UniProt Q9UBR2); experiment: Inhibition of Cathepsin X/Z (unknown origin) using MCA-RPPGFSAFK(Dnp) substrate assessed as residual activity at 10 uM incubated for 15 mins prior to substrate addition measured for 2 hrs; how it was run: as §1
[4] = target: Collagenase 3 (Homo sapiens) (UniProt P45452); experiment: Inhibition of MMP13 (unknown origin) using (5-FAM/QXLTM) FRET peptide substrate assessed as residual activity at 10 uM incubated for 15 mins prior to substrate addition measured for 2 hrs; how it was run: as §1
[5] = target: Stromelysin-2 (Homo sapiens) (UniProt P09238); experiment: Inhibition of MMP10 (unknown origin) using (5-FAM/QXLTM) FRET peptide substrate assessed as residual activity at 10 uM incubated for 15 mins prior to substrate addition measured for 2 hrs; how it was run: as §1
[6] = target: Neutrophil collagenase (Homo sapiens) (UniProt P22894); experiment: Inhibition of MMP8 (unknown origin) using (5-FAM/QXLTM) FRET peptide substrate assessed as residual activity at 10 uM incubated for 15 mins prior to substrate addition measured for 2 hrs; how it was run: as §2
[7] = target: Trypsin (Homo sapiens, UniProt P07477+P07478+P35030); experiment: Inhibition of Trypsin (unknown origin) using H-D-CHA -Ala-Arg-AMC.2AcOH substrate incubated for 15 mins prior to substrate addition measured for 2 hrs; type: protein assay; how it was run: as §2
[8] = target: Vitamin K-dependent protein C (Homo sapiens) (UniProt P04070); experiment: Inhibition of Activated Protein C (unknown origin) using Boc-DVLR-ANSNH-C4H9 substrate assessed as residual activity at 10 uM incubated for 15 mins prior to substrate addition measured for 2 hrs; how it was run: as §1
[9] = target: Cathepsin G (Homo sapiens) (UniProt P08311); experiment: Inhibition of Cathepsin G (unknown origin) using Suc-AAPF-AMC substrate assessed as residual activity at 10 uM incubated for 15 mins prior to substrate addition measured for 2 hrs; how it was run: as §1
[10] = target: Cathepsin K (Homo sapiens) (UniProt P43235); experiment: Inhibition of Cathepsin K (unknown origin) using Z-GPR-AMC substrate assessed as residual activity at 10 uM incubated for 15 mins prior to substrate addition measured for 2 hrs; how it was run: as §1
[11] = target: Cathepsin D (Homo sapiens) (UniProt P07339); experiment: Inhibition of Cathepsin D (unknown origin) using MCA-KPILFFRLK(Dnp)-D-R-NH2 substrate assessed as residual activity at 10 uM incubated for 15 mins prior to substrate addition measured for 2 hrs; how it was run: as §1
[12] = target: T1, Neutrophil elastase (Homo sapiens) (UniProt P08246); settings: 10 uM
T1 sequence (whole entry): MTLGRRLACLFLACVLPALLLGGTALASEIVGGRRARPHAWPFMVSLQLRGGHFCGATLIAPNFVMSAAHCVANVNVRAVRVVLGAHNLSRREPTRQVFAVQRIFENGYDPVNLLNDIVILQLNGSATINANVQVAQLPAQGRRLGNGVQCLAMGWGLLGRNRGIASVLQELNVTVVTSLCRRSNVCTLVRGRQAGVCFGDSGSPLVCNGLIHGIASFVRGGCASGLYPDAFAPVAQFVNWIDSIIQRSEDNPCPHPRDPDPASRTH

[13] = target: Dipeptidyl peptidase 9 (Homo sapiens) (UniProt Q86TI2); experiment: Inhibition of DPP9 (unknown origin) using H-GP-AMC substrate assessed as residual activity at 10 uM incubated for 15 mins prior to substrate addition measured for 2 hrs; how it was run: as §1
[14] = target: Disintegrin and metalloproteinase domain-containing protein 17 (Homo sapiens) (UniProt P78536); experiment: Inhibition of TACE (unknown origin) using MCA-PLAQAV-Dpa-RSSSR-NH2 substrate assessed as residual activity at 10 uM incubated for 15 mins prior to substrate addition measured for 2 hrs; how it was run: as §2
[15] = species on record: Homo sapiens; experiment: Inhibition of Thrombin alpha (unknown origin) using H-D-CHA -Ala-Arg-AMC.2AcOH substrate assessed as residual activity at 10 uM incubated for 15 mins prior to substrate addition measured for 2 hrs; how it was run: as §2
[16] = target: T1, Neutrophil elastase (Homo sapiens); settings: 10 uM; remark: listed apart in the source
[17] = target: Disintegrin and metalloproteinase domain-containing protein 9 (Homo sapiens) (UniProt Q13443); experiment: Inhibition of ADAM9 (unknown origin) using MCA-PLAQAV-Dpa-RSSSR-[…] substrate assessed as residual activity at 10 uM incubated for 15 mins prior to substrate addition measured for 2 hrs; how it was run: as §1
[18] = target: T1, Neutrophil elastase (Homo sapiens); settings: 10 uM; remark: listed apart in the source
[19] = target: 72 kDa type IV collagenase (Homo sapiens) (UniProt P08253); experiment: Inhibition of MMP2 (unknown origin) using (5-FAM/QXLTM) FRET peptide substrate assessed as residual activity at 10 uM incubated for 15 mins prior to substrate addition measured for 2 hrs; how it was run: as §1
[20] = target: Plasminogen (Homo sapiens) (UniProt P00747); experiment: Inhibition of Plasmin (unknown origin) using H-D-CHA -Ala-Arg-AMC.2AcOH substrate assessed as residual activity at 10 uM incubated for 15 mins prior to substrate addition measured for 2 hrs; how it was run: as §2
[21] = target: Plasma kallikrein (Homo sapiens) (UniProt P03952); experiment: Inhibition of Plasma Kallikrein (unknown origin) using Z-FR-AMC substrate assessed as residual activity at 10 uM incubated for 15 mins prior to substrate addition measured for 2 hrs; how it was run: as §2
[22] = target: Beta-secretase 1 (Homo sapiens) (UniProt P56817); experiment: Inhibition of BACE1 (unknown origin) using MCA-SEVNLDAEFRK(Dnp)-RR-NH2 substrate assessed as residual activity at 10 uM incubated for 15 mins prior to substrate addition measured for 2 hrs; how it was run: as §1
[23] = target: Coagulation factor XI (Homo sapiens, UniProt P03951); experiment: Inhibition of Factor-11a (unknown origin) using (Boc-Glu(OBzl)-Ala-Arg)-MCA substrate incubated for 15 mins prior to substrate addition measured for 2 hrs; how it was run: as §1
[24] = target: Caspase-10 (Homo sapiens) (UniProt Q92851); experiment: Inhibition of Caspase 10 (unknown origin) using Ac-LEHD-AMC substrate assessed as residual activity at 10 uM incubated for 15 mins prior to substrate addition measured for 2 hrs; how it was run: as §1
[25] = target: T1, Neutrophil elastase (Homo sapiens); settings: BEAS2B, 100 uM

Sequence of Cathepsin Z (Homo sapiens) (Q9UBR2 whole entry): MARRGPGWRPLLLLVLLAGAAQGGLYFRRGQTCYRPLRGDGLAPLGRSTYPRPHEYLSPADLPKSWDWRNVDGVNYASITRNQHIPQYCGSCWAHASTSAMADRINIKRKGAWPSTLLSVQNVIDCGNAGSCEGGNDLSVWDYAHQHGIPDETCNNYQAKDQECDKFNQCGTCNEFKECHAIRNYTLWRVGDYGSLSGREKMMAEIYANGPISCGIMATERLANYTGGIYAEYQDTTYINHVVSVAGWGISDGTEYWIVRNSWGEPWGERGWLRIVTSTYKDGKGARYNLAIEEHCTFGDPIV
Sequence of Plasma kallikrein (Homo sapiens) (P03952 20-390 limits assumed): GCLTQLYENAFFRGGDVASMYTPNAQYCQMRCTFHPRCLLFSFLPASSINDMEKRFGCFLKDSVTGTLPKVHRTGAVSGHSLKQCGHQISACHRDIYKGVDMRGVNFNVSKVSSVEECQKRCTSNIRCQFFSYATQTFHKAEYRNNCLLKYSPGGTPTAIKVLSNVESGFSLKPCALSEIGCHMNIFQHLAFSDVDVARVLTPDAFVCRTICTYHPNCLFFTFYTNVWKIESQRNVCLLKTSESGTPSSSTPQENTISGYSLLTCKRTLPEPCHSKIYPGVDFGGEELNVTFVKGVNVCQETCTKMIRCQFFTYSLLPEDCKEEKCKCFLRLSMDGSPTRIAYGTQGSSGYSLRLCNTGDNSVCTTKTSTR
Sequence of Plasma kallikrein (Homo sapiens) (P03952 391-638 limits assumed): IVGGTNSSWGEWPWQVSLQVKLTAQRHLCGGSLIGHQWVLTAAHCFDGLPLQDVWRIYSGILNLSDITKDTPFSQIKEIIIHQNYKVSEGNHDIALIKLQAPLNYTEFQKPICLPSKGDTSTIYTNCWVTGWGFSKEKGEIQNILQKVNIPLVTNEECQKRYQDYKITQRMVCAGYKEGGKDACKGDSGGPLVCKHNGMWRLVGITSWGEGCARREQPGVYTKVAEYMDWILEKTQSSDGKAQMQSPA
Sequence of Dipeptidyl peptidase 9 (Homo sapiens) (Q86TI2 2-863 limits assumed): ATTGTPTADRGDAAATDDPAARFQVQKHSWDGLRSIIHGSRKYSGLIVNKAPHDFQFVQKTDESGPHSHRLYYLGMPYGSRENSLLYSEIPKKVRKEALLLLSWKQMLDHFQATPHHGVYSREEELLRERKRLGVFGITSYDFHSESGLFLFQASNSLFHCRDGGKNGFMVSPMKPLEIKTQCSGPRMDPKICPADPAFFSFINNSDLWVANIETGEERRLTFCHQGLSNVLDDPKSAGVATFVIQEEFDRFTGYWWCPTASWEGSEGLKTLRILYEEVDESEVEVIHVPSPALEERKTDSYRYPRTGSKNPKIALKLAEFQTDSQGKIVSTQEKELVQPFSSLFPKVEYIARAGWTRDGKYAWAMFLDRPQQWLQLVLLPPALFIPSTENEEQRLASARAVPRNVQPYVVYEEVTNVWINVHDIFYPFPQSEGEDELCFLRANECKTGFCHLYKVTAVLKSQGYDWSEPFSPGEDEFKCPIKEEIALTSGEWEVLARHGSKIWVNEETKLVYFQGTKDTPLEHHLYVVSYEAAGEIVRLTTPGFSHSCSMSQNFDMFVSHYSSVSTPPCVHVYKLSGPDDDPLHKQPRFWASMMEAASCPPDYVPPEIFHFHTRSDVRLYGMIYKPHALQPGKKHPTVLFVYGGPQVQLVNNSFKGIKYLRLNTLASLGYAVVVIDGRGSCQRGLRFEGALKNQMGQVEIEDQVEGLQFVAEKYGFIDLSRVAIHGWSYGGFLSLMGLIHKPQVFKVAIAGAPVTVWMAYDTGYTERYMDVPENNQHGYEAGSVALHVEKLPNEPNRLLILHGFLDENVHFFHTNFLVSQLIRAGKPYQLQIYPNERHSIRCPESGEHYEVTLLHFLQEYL
Sequence of Stromelysin-2 (Homo sapiens) (P09238 99-476 limits assumed): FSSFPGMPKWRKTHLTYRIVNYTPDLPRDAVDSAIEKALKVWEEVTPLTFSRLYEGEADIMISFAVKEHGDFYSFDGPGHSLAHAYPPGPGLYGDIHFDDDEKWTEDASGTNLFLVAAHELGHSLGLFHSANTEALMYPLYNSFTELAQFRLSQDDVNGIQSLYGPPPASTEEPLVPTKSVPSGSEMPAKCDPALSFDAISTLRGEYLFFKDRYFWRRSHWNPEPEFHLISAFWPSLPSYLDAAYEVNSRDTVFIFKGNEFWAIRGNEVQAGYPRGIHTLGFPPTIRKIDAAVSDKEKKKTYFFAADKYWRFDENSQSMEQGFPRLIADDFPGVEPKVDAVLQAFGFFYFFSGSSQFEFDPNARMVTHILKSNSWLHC
Sequence of Cathepsin L2 (Homo sapiens) (O60911 whole entry): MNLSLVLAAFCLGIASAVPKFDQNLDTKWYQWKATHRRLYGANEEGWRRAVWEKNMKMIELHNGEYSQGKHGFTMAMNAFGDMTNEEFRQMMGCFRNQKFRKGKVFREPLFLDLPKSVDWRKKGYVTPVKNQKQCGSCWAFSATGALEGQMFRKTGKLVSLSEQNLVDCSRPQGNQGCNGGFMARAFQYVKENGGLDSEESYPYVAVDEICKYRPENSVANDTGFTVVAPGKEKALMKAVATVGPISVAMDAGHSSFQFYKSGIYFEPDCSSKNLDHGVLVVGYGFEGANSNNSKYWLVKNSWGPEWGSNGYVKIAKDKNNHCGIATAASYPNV
Sequence of Cathepsin G (Homo sapiens) (P08311 whole entry): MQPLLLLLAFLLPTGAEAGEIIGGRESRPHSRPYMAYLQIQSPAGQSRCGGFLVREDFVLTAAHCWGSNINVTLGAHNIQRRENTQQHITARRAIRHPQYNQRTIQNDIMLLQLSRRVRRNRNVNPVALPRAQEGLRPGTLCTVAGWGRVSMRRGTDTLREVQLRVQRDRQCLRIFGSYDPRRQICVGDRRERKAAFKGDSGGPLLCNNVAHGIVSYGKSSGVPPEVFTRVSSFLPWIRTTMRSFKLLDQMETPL
Sequence of Neutrophil collagenase (Homo sapiens) (P22894 101-467 limits assumed): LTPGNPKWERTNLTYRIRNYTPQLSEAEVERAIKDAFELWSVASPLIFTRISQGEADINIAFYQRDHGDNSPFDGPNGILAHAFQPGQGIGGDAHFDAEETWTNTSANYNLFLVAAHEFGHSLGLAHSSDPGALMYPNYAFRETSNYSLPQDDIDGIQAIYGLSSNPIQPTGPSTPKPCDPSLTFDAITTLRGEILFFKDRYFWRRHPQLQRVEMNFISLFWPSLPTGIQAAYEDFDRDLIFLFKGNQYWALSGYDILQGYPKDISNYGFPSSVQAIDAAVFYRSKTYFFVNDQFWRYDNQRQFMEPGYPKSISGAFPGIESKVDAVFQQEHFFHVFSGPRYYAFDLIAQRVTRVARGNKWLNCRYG
Sequence of Plasminogen (Homo sapiens) (P00747 97-580 limits assumed): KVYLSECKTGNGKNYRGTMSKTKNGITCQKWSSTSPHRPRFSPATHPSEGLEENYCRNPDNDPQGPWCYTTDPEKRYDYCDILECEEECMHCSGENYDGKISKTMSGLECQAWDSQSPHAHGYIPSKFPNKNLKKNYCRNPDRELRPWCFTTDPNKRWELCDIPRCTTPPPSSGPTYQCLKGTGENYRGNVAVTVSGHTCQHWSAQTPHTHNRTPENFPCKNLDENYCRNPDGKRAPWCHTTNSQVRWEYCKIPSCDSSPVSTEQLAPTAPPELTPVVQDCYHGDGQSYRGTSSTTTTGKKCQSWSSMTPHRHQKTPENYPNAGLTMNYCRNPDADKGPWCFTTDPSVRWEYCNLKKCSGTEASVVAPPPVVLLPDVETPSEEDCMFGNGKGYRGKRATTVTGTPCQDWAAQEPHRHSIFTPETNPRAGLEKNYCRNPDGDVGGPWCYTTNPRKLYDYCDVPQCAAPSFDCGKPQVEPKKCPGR
Sequence of Plasminogen (Homo sapiens) (P00747 581-810 limits assumed): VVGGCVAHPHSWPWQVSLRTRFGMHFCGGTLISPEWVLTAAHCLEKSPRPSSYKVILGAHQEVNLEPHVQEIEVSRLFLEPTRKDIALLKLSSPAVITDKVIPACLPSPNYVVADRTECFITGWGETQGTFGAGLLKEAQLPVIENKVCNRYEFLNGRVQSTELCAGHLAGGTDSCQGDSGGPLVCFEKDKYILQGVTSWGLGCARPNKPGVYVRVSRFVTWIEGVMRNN
Sequence of 72 kDa type IV collagenase (Homo sapiens) (P08253 110-660 limits assumed): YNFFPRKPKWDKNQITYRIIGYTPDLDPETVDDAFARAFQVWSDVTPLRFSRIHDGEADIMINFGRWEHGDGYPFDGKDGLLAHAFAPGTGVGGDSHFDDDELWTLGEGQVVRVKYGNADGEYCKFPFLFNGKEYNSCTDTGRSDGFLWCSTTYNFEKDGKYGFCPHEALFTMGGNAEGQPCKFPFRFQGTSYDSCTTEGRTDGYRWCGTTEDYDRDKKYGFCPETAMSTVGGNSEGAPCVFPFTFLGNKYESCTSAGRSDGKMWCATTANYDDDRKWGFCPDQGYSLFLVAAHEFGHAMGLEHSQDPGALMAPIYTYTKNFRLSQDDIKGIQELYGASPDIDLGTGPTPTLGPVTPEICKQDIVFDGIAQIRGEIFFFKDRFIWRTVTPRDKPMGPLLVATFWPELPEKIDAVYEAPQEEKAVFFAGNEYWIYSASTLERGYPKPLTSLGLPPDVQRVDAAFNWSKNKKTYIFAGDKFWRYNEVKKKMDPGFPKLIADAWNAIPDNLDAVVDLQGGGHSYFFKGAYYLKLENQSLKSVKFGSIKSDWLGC
Sequence of Cathepsin K (Homo sapiens) (P43235 whole entry): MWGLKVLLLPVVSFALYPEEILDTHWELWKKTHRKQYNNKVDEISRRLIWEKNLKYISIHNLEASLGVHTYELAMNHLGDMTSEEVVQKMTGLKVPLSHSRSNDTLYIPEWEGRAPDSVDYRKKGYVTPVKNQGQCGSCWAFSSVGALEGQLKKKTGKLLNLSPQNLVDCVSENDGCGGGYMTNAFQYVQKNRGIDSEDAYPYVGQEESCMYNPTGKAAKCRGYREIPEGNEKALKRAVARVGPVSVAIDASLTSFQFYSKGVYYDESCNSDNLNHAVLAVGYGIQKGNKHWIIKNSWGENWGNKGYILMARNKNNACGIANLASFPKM

C/C=C1\NC(=O)[C@@H](NC(=O)[C@@H](NC(=O)[C@@H](COS(=O)(=O)[O-])OC)C(C)C)[C@@H](C)OC(=O)[C@H]([C@H](C)CC)NC(=O)[C@H](Cc2ccccc2)N(C)C(=O)[C@H](Cc2ccccc2)N2C(=O)[C@H](CC[C@H]2O)NC1=O.[Na+] [Symplostatin 5]
Activity [1]: 100%
Activity [2]: 100%
Activity [3]: 100%
Activity [4]: 100%
Activity [5]: 100%
Activity [6]: 100%
pIC50 [7]: > 5
Activity [8]: 100%
Activity [9]: 50%
Activity [10]: 100%
Activity [11]: 100%
inhibition [12]: Active
Activity [13]: 100%
Activity [14]: 100%
Activity [15]: 100%
inhibition [16]: Active
Activity [17]: 100%
inhibition [18]: Active
Activity [19]: 100%
Activity [20]: 100%
Activity [21]: 50%
Activity [22]: 100%
IC50 [23]: < 10 µM
Activity [24]: 100%
inhibition [25]: inactive
